Laboratory results reported in BindingDB's records for doi:10.1021/acsmedchemlett.0c00095 (Gilead Sciences, 2020).

molecular target: Phosphatidylinositol 3-kinase regulatory subunit alpha/4,5-bisphosphate 3-kinase catalytic subunit beta isoform (Homo sapiens, UniProt P27986+P42338); assay: Inhibition of recombinant human full-length N-terminal His6-tagged p110beta/human recombinant full-length untagged p85alpha expressed in baculovirus infected Sf21 insect cells using PIP2 as substrate after 30 mins in presence of ATP at 2xKm concentration by TR-FRET assay
Summary of the method: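 Class I PI3K isoforms assayed in vitro for kinase inhibition with ATP at 2Km steady-state concentration; IC50 values averaged over at least 2 determinations.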

Phosphatidylinositol 3-kinase regulatory subunit alpha/4,5-bisphosphate 3-kinase catalytic subunit beta isoform, sequence (P27986 whole entry, canonical isoform): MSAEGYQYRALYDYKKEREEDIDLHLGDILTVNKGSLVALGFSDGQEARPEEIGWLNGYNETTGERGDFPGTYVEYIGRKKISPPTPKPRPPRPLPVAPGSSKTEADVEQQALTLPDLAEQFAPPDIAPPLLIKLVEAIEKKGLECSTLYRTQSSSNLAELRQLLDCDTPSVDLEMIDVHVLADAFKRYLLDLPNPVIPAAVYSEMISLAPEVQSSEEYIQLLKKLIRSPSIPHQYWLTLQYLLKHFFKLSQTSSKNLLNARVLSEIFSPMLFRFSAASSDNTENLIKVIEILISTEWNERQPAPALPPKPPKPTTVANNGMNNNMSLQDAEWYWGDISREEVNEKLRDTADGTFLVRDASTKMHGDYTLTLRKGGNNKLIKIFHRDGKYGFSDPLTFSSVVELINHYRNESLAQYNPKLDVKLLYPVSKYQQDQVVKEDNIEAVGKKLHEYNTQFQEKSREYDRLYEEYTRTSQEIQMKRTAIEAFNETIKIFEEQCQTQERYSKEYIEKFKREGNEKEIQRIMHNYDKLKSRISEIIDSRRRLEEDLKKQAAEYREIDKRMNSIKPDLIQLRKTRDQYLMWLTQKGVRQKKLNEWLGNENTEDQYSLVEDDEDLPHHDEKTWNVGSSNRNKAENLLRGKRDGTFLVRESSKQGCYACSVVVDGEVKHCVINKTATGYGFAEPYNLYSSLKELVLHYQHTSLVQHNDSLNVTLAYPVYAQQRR
Phosphatidylinositol 3-kinase regulatory subunit alpha/4,5-bisphosphate 3-kinase catalytic subunit beta isoform, sequence (P42338 whole entry, canonical isoform): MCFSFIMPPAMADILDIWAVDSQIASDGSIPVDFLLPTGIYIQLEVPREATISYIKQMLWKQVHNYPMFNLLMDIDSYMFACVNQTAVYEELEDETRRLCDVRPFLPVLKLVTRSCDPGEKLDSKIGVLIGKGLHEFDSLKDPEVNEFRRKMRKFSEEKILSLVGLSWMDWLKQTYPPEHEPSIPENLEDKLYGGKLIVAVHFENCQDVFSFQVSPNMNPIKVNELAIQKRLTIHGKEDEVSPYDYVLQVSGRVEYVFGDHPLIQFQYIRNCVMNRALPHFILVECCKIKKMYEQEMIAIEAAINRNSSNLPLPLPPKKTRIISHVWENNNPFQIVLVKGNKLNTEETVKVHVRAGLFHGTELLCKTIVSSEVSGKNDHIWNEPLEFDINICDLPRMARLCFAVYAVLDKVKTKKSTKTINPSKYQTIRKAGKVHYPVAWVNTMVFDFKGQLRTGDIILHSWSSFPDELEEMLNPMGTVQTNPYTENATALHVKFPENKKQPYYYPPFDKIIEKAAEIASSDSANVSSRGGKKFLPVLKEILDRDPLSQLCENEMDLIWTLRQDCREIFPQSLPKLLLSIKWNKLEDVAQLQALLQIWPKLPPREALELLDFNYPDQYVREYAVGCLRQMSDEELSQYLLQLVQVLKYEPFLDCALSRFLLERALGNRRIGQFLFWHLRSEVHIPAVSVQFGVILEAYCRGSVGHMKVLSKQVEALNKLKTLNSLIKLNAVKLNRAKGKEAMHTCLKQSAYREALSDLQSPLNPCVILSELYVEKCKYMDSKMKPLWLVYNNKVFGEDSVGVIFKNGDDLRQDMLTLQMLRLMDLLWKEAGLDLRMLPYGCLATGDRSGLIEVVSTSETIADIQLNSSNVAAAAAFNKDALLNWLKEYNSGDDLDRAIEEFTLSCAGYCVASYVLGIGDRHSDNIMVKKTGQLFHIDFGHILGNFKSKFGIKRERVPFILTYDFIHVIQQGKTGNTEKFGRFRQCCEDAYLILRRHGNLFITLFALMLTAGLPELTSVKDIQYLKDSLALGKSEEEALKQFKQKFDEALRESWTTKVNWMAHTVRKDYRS

IC50	Compound
6 nM	Cc1nc2c(-c3nnc[nH]3)cc(-c3ccncc3)cc2n1-c1ccnc2c(F)ccc(F)c12 [US10227350, Compound 140]
341 nM	Cc1cc(-c2cc(-c3nnc[nH]3)c3nc(C)n(-c4ccnc5c(F)ccc(F)c45)c3c2)cc(N)n1 [US10227350, Compound 90]
19 nM	Cc1nc2c(-c3nnc[nH]3)cc(-c3ccnc(N)c3Cl)cc2n1-c1ccnc2c(F)ccc(F)c12 [US10227350, Compound 91]
62 nM	Cc1cc(-c2cc(-c3nnc[nH]3)c3nc(C)n(-c4ccnc5c(F)ccc(F)c45)c3c2)ncn1 [US10227350, Compound 155]
50 nM	Cc1nc2c(-c3nnc[nH]3)cc(-c3cc(N)ncc3F)cc2n1-c1ccnc2c(F)ccc(F)c12 [US10227350, Compound 76]
321 nM	Cc1nc2c(-c3nnc[nH]3)cc(-c3c(F)cnc(N)c3F)cc2n1-c1ccnc2c(F)ccc(F)c12 [US10227350, Compound 100]
7 nM	Cc1nc2c(-c3nnc[nH]3)cc(-c3ccnc(Cl)c3)cc2n1-c1ccnc2c(F)ccc(F)c12 [US10227350, Compound 158]
1400 nM	CNc1nccc(-c2cc(-c3nnc[nH]3)c3nc(C)n(-c4ccnc5c(F)ccc(F)c45)c3c2)c1F [US10227350, Compound 77]
30 nM	Cc1nc2c(-c3nnc[nH]3)cc(-c3ccnc(C(F)F)c3)cc2n1-c1ccnc2c(F)ccc(F)c12 [US10227350, Compound 43]
12 nM	Cc1nccc(-c2cc(-c3nnc[nH]3)c3nc(C)n(-c4ccnc5c(F)ccc(F)c45)c3c2)n1 [US10227350, Compound 156]
3 nM	Clc1cccc2c(-n3cnc4c(-c5nnc[nH]5)cc(N5CCOCC5)cc43)ccnc12 [US10214519, Example 111]
10 nM	Cc1nc2c(-c3nnc[nH]3)cc(-c3ccnc(N)c3)cc2n1-c1ccnc2c(F)ccc(F)c12 [US10227350, Compound 104]
5 nM	Clc1cccc2c(-n3cnc4c(-c5nnc[nH]5)cc(-c5ccncc5)cc43)ccnc12
4 nM	Cc1nc2c(-c3nnc[nH]3)cc(-c3ccnc(C#N)c3)cc2n1-c1ccnc2c(F)ccc(F)c12 [US10227350, Compound 113]
